PAD4 FP inh: inhibitors of human PAD4; Q9UM07; actives 0.41% (n = 330,000); inhibition, % at 6.36 µM; recombinant PAD4, RCA probe fluorescence polarization;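 active means percent inhibition above a cutoff equal to the mean of all tested compounds plus 3 SD, cut at about 15% in these data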;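 further: 0% = PAD4 with RCA probe and DMSO and 100% = probe without PAD4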
GASC-1 inh: human JMJD2C demethylase inhibition | Q9H3R0 | GST-JMJD2C(1-420) H3K9me3 demethylation, DELFIA europium | inhibition, % at 2.35 µM | actives 0.069% (n = 330,000);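 active means more than half of a compound's replicate wells show inhibition beyond 50%, single wells judged on their own value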;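 further: signal counts dimethyl H3K9 product captured on neutravidin plate; 0% = median of DMSO wells and 100% = 0.3 times that DMSO median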
GSTO1 counter: GSTO1 inhibition, counter-screen for RBBP9 inhibitors | inhibition, % at 5.96 µM | actives 1.1% (n = 300,000) | recombinant GSTO1, activity-based probe fluorescence polarization | P78417 | AID 1974;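 active means inhibition above the campaign mean inhibition plus 3 SD, cut at about 35% in these data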;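 further: 0% = GSTO1-1 with DMSO and 100% = wells lacking GSTO1-1 enzyme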
Apaf1 inhib: human Apaf-1 inhibition; reconstituted apoptosome caspase-3 activity, DEVD-Rh110 fluorescence; inhibition, % at 20 µM; actives 0.71% (n = 330,000); active means inhibition of at least 40% at 20 µM;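 further: plate controls were DMSO wells for no effect and DEVD-CHO caspase inhibitor wells for full effect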
Target sequence (O14727 whole entry, looked up): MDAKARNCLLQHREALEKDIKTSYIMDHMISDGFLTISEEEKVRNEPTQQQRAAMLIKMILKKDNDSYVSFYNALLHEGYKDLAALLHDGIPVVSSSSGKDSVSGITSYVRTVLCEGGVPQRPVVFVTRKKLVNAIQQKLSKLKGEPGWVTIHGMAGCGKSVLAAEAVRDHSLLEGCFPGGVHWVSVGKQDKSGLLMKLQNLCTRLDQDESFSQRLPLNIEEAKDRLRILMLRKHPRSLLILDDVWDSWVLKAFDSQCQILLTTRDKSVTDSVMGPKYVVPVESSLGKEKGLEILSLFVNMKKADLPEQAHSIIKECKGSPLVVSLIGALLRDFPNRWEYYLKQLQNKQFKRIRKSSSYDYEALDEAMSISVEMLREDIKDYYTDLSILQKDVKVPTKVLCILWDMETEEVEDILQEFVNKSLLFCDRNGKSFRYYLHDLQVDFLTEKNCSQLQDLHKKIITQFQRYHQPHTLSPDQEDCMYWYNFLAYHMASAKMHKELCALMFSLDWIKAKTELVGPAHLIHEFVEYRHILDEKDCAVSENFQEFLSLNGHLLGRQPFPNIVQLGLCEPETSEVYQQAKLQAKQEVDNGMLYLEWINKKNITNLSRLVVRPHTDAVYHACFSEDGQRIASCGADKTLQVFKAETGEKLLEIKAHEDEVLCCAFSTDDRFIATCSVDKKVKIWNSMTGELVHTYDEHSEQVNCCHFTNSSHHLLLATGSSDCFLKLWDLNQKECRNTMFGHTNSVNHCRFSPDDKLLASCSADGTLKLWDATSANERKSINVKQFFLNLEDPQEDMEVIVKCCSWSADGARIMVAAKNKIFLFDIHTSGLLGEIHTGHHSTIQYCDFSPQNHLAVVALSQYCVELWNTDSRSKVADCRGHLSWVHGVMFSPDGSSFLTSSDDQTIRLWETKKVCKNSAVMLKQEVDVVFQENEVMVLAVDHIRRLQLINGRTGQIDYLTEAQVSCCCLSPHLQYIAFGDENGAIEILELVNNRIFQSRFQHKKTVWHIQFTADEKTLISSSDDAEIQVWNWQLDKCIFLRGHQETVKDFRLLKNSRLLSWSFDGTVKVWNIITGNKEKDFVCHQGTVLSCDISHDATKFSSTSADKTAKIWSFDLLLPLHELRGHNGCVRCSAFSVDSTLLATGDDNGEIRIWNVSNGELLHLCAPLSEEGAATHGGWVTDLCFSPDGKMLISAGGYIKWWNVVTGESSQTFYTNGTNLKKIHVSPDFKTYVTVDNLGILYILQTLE
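Material: reconstituted apoptosome with Apaf-1, cytochrome c, caspase-9, procaspase-3, dATP; medium: pH 7.5 Hepes buffer with CHAPS, BSA, DTT; also added: cytochrome c and DEVD-Rh110 substrate; timing: 30 min plus 50 min, RT; signal: Rh110 fluorescence intensity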
TDP2 inh: TDP2 (human) inhibition, absorbance primary screen; inhibition, % at 12.8 µM; recombinant TDP2, T5PNP hydrolysis, p-nitrophenol absorbance 415 nm; actives 0.34% (n = 370,000); O95551;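 active means inhibition above the mean of all tested compounds plus 3 SD, set per campaign, cut at about 25% in these data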;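 further: 0% = DMSO with enzyme and 100% = buffer with substrate but no TDP2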
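Material: recombinant human TDP2; quantity: TDP2 enzyme at 120 nM final; medium: Tris-HCl pH 7.5 with MgCl2; compound: single concentration, 12.8 µM nominal, with 1% DMSO; incubation: 2 h enzyme incubation at 37 °C; signal: epi absorbance; measure: percent inhibition; benchmarks: high control without enzyme, low control DMSO plus TDP2; repeats: singlicate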
UBC9 SUMO inh: blocks human SUMOylation mediated by UBC9; P63279; actives 0.36% (n = 290,000); inhibition, % at 35 µM; HTRF SUMOylation assay, SAE1/SAE2 + UBC9, in vitro; in the data active means inhibition above about 50%, passing the limit was not always enough
PAD4 confirm: confirmation of human PAD4 inhibitors | shares compounds with PAD4 FP inh | recombinant PAD4, RCA probe fluorescence polarization | inhibition, % at 6.36 µM | actives 28% (n = 1,200);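 active means mean inhibition across replicates above the hit cutoff set by the earlier primary screen, cut at about 15% in these data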;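 further: inhibitors block active-site labeling by the probe so polarization falls; 0% = PAD4 with probe and DMSO and 100% = probe without PAD4 enzyme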
Apaf-1 inh conf: Apaf-1 inhibition, single-dose confirmed; AID 504614; actives 25% (n = 1,800); shares compounds with Apaf1 inhib; inhibition, % at 20 µM; reconstituted apoptosome, caspase-3 DEVD-Rh110 fluorescence;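 active means mean inhibition of at least 40% at 20 µM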;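 further: plate controls were DMSO wells for no effect and DEVD-CHO caspase inhibitor control wells for full effect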
Rh110 quench: Rh110 signal interference in Apaf-1 inhibitor counter-screen | shares compounds with Apaf1 inhib | Rh110 fluorescence interference, quenched caspase reaction | activation (fluorescence interference), % at 20 µM | 1,800 tested, under 10 active | AID 504615;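 active means signal rise of 40% or more at 20 µM, treated as a fluorescence artifact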
Fluor interf inh: shows fluorescence interference in the Apaf-1 inhibitor assay format | shares compounds with Apaf1 inhib | fluorescence interference counterscreen, Apaf-1 assay format | IC50, µM | 460 tested, under 10 active | AID 588538; call rule not given here
TDP2 inh conf: confirmation of human TDP2 inhibitors; shares compounds with TDP2 inh; recombinant human TDP2, absorbance read-out; inhibition, % at 12.8 µM; actives 22% (n = 1,100); AID 743263; in the data active means inhibition above about 25%;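 further: 0% = vehicle with enzyme and 100% = no enzyme buffer only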
An asterisk follows results filed as active; · = no result given. In the library only some 1.6% were active in any assay of this set; here they are far more common.

SMILES	PAD4 FP inh	GASC-1 inh	GSTO1 counter	Apaf1 inhib	TDP2 inh	UBC9 SUMO inh	Apaf-1 inh conf	Rh110 quench	others
COC(=O)c1cc(-c2ccc(-c3ccccc3)c(F)c2)c(=O)n2c1CCC2	·	·	·	·	3	·	·	·
NC(=Nc1ccc(N)cc1)C(N)=Nc1ccc(N)cc1	46*	-5	13	3	51*	-10	·	·	PAD4 confirm=-4;TDP2 inh conf=-9
Cc1occc1-c1nnc(SCC(=O)Nc2ccncc2)n1-c1ccccc1	·	·	·	·	7	·	·	·
C[C@@H]1C[C@@H]2O[C@H]2CCCCC(=O)Cc2cc(O)cc(O)c2C(=O)O1	·	·	·	·	-4	·	·	·
O=C1C(=O)N(c2nccs2)C(c2ccccc2F)/C1=C(\O)c1ccc2c(c1)OCCO2 (stereo not drawn)	-3	-32	-12	-40	26*	5	·	·	TDP2 inh conf=-1
CCCN(CC(=O)Nc1ccccc1OC)C(=O)c1cccc(S(=O)(=O)NCc2ccccc2)c1	-1	-2	-5	17	0	·	·	·
Cc1cccc(-c2cccc3c4c([nH]c23)[C@@H]2C[C@H](N(C)C(=O)c3cccc(Cl)c3)[C@H]([C@H](C)O)CN2CC4)c1	·	·	·	·	-6	·	·	·
COc1ccccc1NC(=O)CSc1nc(N)c(-c2ccccc2)c(=O)[nH]1	-6	-7	-4	4	-5	13	·	·
Nc1[nH]c2cc(Cl)ccc2c1C(=O)N1CCOCC1	·	·	·	·	-14	·	·	·
CC1CN(S(=O)(=O)c2cccc(C(=O)N(CCc3ccccc3)Cc3ccccc3)c2)CC(C)O1 (stereo not drawn)	1	9	-5	45*	·	·	20	9
Cc1[nH]n(-c2ccccc2)c(=O)c1/C=N/N(C)c1ccccc1	2	6	-1	80*	42*	75	15	-2	TDP2 inh conf=9
CC(=O)Nc1ccc(NC(=O)Oc2ccccc2)cc1	4	-11	7	-14	-13	-17	·	·
Cc1cc2ncn(/N=C/c3ccc([N+](=O)[O-])s3)c2cc1C	-7	-1	15	·	4	14	·	·
O=C(O)c1ccc(S(=O)(=O)c2ccc3c(c2)C(=O)N(c2ccc(O)cc2)C3=O)cc1	62*	-11	15	-14	38*	-11	·	·	PAD4 confirm=4;TDP2 inh conf=7
Cn1c(=O)c2c(-c3ccccc3)n(-c3cccc(O)c3)cc2n(C)c1=O	·	·	·	·	-6	·	·	·
CCN(C[C@H]1N[C@@](C)(C(=O)OC)[C@H]2C(=O)N(C)C(=O)[C@@H]12)C(=O)Nc1ccc(F)cc1	-6	9	·	-12	-4	·	·	·
O=C1NC(=O)/C(=C/c2ccccc2OCc2ccccc2)S1	-6	0	-9	4	25*	8	·	·	TDP2 inh conf=12
COc1ccc(OC)c(S(=O)(=O)N2CCCC(C(=O)Nc3c(C)n(C)n(-c4ccccc4)c3=O)C2)c1 (stereo not drawn)	·	·	·	·	9	·	·	·
CCOC(=O)CC1=NN(c2ccccc2)C(=O)C1	-13	4	9	6	10	5	·	·
Cc1ccc(OCC(=O)N(Cc2nnc(-c3ccccc3Cl)o2)C2CC2)cc1C	-6	-9	·	56*	1	·	49*	9	Fluor interf inh=>100
Cc1nnc(N/N=C/c2c(Cl)cccc2Cl)n1N	33*	38	8	-5	52*	9	·	·	PAD4 confirm=7;TDP2 inh conf=-5
O=C(NN=Cc1ccc(-c2ccccc2)cc1)c1cc(-c2ccc(Cl)cc2)n[nH]1	·	·	·	·	3	·	·	·
COC(=O)C1C(O)=C(C=Nc2ccc(N)cc2)C(=O)CC1(C)C (stereo not drawn)	47*	-2	16	6	54*	4	·	·	PAD4 confirm=3;TDP2 inh conf=-4
CCc1nnc(N/N=C/c2c(F)cccc2Cl)n1N	37*	-13	23	1	58*	4	·	·	PAD4 confirm=2;TDP2 inh conf=4
Nc1ccc(N(CCO)CCO)cc1	59*	8	65*	84*	46*	60	46*	3	PAD4 confirm=-3;Fluor interf inh=>100;TDP2 inh conf=24
SMILES	PAD4 FP inh	GASC-1 inh	GSTO1 counter	Apaf1 inhib	TDP2 inh	UBC9 SUMO inh	Apaf-1 inh conf	Rh110 quench	others
COC(=O)[C@]12C[C@H](CC(=O)N3CCOCC3)C(=O)N(CCc3ccc(OC)c(OC)c3)C1=C[C@H](C(C)C)O[C@@H]2C1CC1	·	·	·	·	5	·	·	·
Cc1ccc(CN2CCCCC(NC(=O)C(C)(C)C)C2=O)cc1 (stereo not drawn)	·	·	·	·	-3	·	·	·
CCc1ccc(NC(=S)Nc2cccc3cnccc23)cc1	-8	4	11	89*	38*	96	43*	21	Fluor interf inh=>100;TDP2 inh conf=6
CC1(C)CC(=O)C(C=Nc2ccc(N)cc2)=C(O)C1	40*	10	5	-6	54*	-7	·	·	PAD4 confirm=5;TDP2 inh conf=-10
COc1cc(CCc2ccccc2)c(C(=O)O)c(O)c1CC=C(C)C	·	·	·	·	-7	·	·	·
OC(c1cc(C(F)(F)F)nc2c(C(F)(F)F)cccc12)C1CCCCN1 (stereo not drawn)	3	·	-1	48*	3	·	27	2
COC(=O)c1c(Cl)c2n3ccccc3c(C)c(-c3ccccc3)c-2c1C(=O)OC	16*	-2	29	16	32*	18	·	·	PAD4 confirm=6;TDP2 inh conf=3
CCC(COC)Oc1cc(NCc2ccccc2)c2ncn(C(C)C)c2c1 (stereo not drawn)	24*	14	·	97*	61*	·	67*	1	PAD4 confirm=-5;Fluor interf inh=>100;TDP2 inh conf=35*
Cc1nnc(C)n1N=Cc1ccc(O)cc1O	·	·	·	·	10	·	·	·
S=C(Nc1ccc2nsnc2c1)N1CCCC1	-16	1	29	98*	67*	93	8	0	TDP2 inh conf=45*
CC(=O)c1cccc(NC(=S)NC2CC2)c1	3	-4	3	9	10	-15	·	·
C[C@H](CO)N1C[C@H](C)[C@@H](CN(C)Cc2ccncc2)Oc2c(NC(=O)Cc3ccccc3)cccc2C1=O	2	33	·	-1	4	·	·	·
COc1ccc(C(C[N+](=O)[O-])c2c(C)[nH]n(-c3ccccc3)c2=O)cc1 (stereo not drawn)	17*	7	82*	96*	75*	87*	65*	9	PAD4 confirm=11;Fluor interf inh=>100;TDP2 inh conf=69*
O=c1[nH][nH]c(-c2ccccc2O)c1C(C[N+](=O)[O-])c1ccc(Br)cc1 (stereo not drawn)	-15	-9	29	15	2	30	·	·
COc1cc(OC)c2ccc(=O)oc2c1C(CCN1CCCC1)c1ccc2c(c1)OCO2 (stereo not drawn)	-3	-3	13	12	4	12	·	·
COc1ccc(S[C@]2(C(=O)N3CCN(C(C)=O)CC3)CC(=O)N(S(=O)(=O)c3ccc(F)cc3)[C@@H]2c2ccc(OC)cc2)cc1	·	·	·	·	-7	·	·	·
